High-throughput results deposited in PubChem by several laboratories.
Hits are enriched below; roughly 2.4% of the tested compounds scored in any of these assays.
ABHD4 inh: ABHD4 inhibitors, primary screen, biochemical, fluorescence polarization, mouse | (Lyso)-N-acylphosphatidylethanolamine lipase (Mus musculus), Q8VD66 | purified mABHD4, FP-Rh probe fluorescence polarization | inhibition, % at 8.92 µM | hit rate 0.54% among 370,000;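 active = inhibition exceeding the mean over every tested compound plus 3 SD, cut at about 30% in these data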;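 also: 0% = plate median of compound wells and 100% = S159A mutant with DMSO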
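Test system: mouse ABHD4 enzyme, wild type. Reagent: FP-Rh fluorescent activity-based probe, added after compound pre-incubation. Timing: pre-incubation 45 min, probe exposure 60 min, at 25 °C. Technique: FP readout, ex 525 nm / em 598 nm. Benchmarks: high control S159A mutant with DMSO, low control median of compound wells.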
PRMT1 inh: PRMT1 methyltransferase inhibitors, primary screen, biochemical, fluorescence polarization; recombinant PRMT1, activity-based probe fluorescence polarization; hit rate 1.3% among 370,000; Protein arginine N-methyltransferase 1 (Homo sapiens), Q99873; inhibition, % at 2.79 µM;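 active = inhibition above about 21% made by adding two undisclosed values, limit read from the data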
JMJD2C inh: inhibitors of GASC-1 histone demethylase, primary screen, biochemical, fluorescence, DELFIA europium | Lysine-specific demethylase 4C (Homo sapiens), Q9H3R0 | GST-JMJD2C(1-420) H3K9me3 demethylation | inhibition, % at 2.35 µM | hit rate 0.069% among 330,000;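 active = more than half of a compound's replicate wells show inhibition beyond 50%, single wells judged on their own value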;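 also: signal counts dimethyl H3K9 product captured on neutravidin plate; 0% = median of DMSO wells and 100% = 0.3 times that DMSO median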
SIAE primary: human SIAE inhibitors, primary screen, biochemical, fluorescence polarization, FP-Rh probe, 1536-well HTS; AID 1053197, 2014; hit rate 0.69% among 370,000; Sialate O-acetylesterase (Homo sapiens), Q9HAT2; SIAE FP-Rh probe binding; inhibition, % at 9.66 µM;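 active = inhibition above a cutoff: mean of compounds within the control limits plus 3 SD of those, cut at about 17% in these data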;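 also: 0% = plate median of compound wells and 100% = probe without SIAE protein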
HTRA1 inhibitor: HTRA1 serine protease inhibitors, primary screen, biochemical, fluorescence polarization, HTS; Q92743; inhibition, % at 5.96 µM; hit rate 0.5% among 340,000; recombinant HTRA1, FP-rhodamine activity-based probe; in the data active = inhibition above about 36%;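 also: 0% = enzyme with DMSO and 100% = wells lacking enzyme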
Target sequence (Q92743 whole entry, looked up): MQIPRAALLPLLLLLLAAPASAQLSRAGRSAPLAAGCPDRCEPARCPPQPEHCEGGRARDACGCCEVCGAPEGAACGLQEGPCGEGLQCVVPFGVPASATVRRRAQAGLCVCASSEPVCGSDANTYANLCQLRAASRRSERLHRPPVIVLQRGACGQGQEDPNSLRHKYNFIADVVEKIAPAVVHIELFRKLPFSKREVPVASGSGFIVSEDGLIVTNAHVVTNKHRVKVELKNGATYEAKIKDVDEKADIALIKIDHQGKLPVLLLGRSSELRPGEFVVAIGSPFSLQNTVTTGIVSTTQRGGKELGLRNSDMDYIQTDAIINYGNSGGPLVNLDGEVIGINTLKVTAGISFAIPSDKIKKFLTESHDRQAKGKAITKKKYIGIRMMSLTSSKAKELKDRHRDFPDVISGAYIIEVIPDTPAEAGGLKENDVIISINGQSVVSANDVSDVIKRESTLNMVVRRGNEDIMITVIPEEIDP
SIAE inh conf: human SIAE inhibitors, retest, confirmation, biochemical, fluorescence polarization, FP-Rh probe, triplicate. hit rate 13% among 2,300. SIAE FP-Rh activity-based probe. AID 1117263, 2014. shares compounds with SIAE primary. inhibition, % at 9.66 µM;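 active = mean inhibition of the replicates above the hit cutoff set in the primary screen, cut at about 17% in these data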;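 also: 0% = SIAE with DMSO and probe and 100% = probe without SIAE; inhibitors lower polarization as more probe stays unbound to SIAE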
* marks the source's active call; other numbers are inactive results; i = inactive; / = no result shown.

SMILES	ABHD4 inh	PRMT1 inh	JMJD2C inh	SIAE primary	HTRA1 inhibitor	SIAE inh conf
Cc1csc(Nc2cccc3ccccc23)n1	6	6	-46	3	1	/
COc1ccc(Nc2cc(C)nc3ccc(OC)cc23)cc1	3	-1	-5	19*	-3	5
Cc1ccc2c(c1)-c1ccccc1S(=O)(=O)N2	6	-1	-4	-1	-3	/
CCOC(=O)c1sc(NC(=O)Nc2cccc(Cl)c2)cc1C	-4	3	9	18*	-7	-6
CC(NS(=O)(=O)c1ccc2c(c1)OCCO2)c1ccccc1 (stereo unspecified)	-1	-2	2	-7	3	/
Cc1[nH]n(-c2ccccc2)c(=O)c1/C=N/NC(=O)c1cccc([N+](=O)[O-])c1	10	-1	10	20*	5	-1
CC1CN(c2ccc(NC(=S)Nc3ccc(N4CC(C)OC(C)C4)cc3)cc2)CC(C)O1 (stereo unspecified)	24	-2	9	20*	14	-4
COc1ccc(/C=N/NC(=O)c2cc3cc(OC)c(OC)cc3[nH]2)cc1	23	-1	-11	5	7	/
O=c1c2cc3cc4c(cc3nc2ncn1Cc1cccnc1)OCO4	2	-1	/	4	/	/
O=C(CSc1nc(=O)n(CCCN2CCOCC2)c2c1CCC2)Nc1ccc([N+](=O)[O-])cc1	6	-2	-13	18*	8	1
O=[N+]([O-])c1ccc(N/N=C/c2c[nH]c3ccccc23)cc1	10	15	-15	8	31	/
Cc1nc2sccn2c(=O)c1S(=O)(=O)NCc1ccccc1	3	1	7	-5	4	/
CCOC(=O)CCCN(c1[nH]c(C)c(C)c1C#N)S(=O)(=O)c1ccc(C)cc1	-5	1	/	0	-1	/
O=C(CCc1ccccc1)N[C@H]1[C@@H](OC(=O)c2cnccn2)CCC[C@@]12C(=O)N(Cc1ccccc1)c1ccccc12	-7	-5	/	-5	/	/
O=P(c1ccccc1)(c1ccccc1)C(O)c1ccncc1 (stereo unspecified)	10	6	0	24*	4	1
COC(=O)[C@]12C[C@H](CC(=O)NCCc3ccccc3OC)C(=O)N(Cc3cccc4ccccc34)C1=C[C@H](C(C)(C)C)O[C@@H]2C	-9	-8	/	-8	/	/
CN(C(=O)c1cccc(NC(=O)Cc2ccc(NC(=O)C3CCN(S(=O)(=O)c4cccc([N+](=O)[O-])c4)CC3)cc2)c1)C1CCCCC1	-35	-4	/	-33	-25	/
COc1ccc(NC(=O)CN2C(=O)C(C)Oc3ccc(C)cc32)cc1 (stereo unspecified)	3	-1	0	21*	0	7
O=C(NC1CCCCN(Cc2ccc(Cl)cc2)C1=O)c1cccc([N+](=O)[O-])c1 (stereo unspecified)	-3	6	/	0	/	/
C=CCOc1ccc(CNn2cn[nH]c2=S)cc1OCC	5	-2	25	47*	2	-4
CCOc1ccc(CCN2C(=S)N([C@@H](CC(C)C)CN3CCC[C@@H]3CN3C(=S)NC[C@@H]3Cc3ccccc3)C[C@@H]2Cc2ccc(O)cc2)cc1	-8	-4	/	-14	/	/
COCCCNC(=O)CN1C(=O)C2CCCCN2C(=O)c2ccccc21 (stereo unspecified)	3	0	/	-3	/	/
O=C(COC(=O)c1ccccc1SCC(=O)N1CCCC1)Nc1ccc(OC(F)F)cc1	-7	19	-16	20*	2	1
COc1ccccc1N1CCN(CCCCOc2cccc3ccccc23)CC1	14	-3	-4	50*	-2	7
O=C(O)COc1ccc(Br)cc1C(c1c(C(=O)O)[nH]c2ccccc12)c1c(C(=O)O)[nH]c2ccccc12	/	/	6	/	1	/
CCOc1ccc(-n2c(COc3ccccc3)nnc2SCC(=O)Nc2ccc(OCc3ccccc3)cc2)cc1	-6	-4	/	-2	/	/
CC1(C)CC(=O)C2=C(C1)N1C(=C(C#N)C2c2ccc(Cl)cc2)N=C(N)c2ccccc21 (stereo unspecified)	23	11	-2	20*	-42	1
COc1cc(/C=N/NC(=O)c2cc(-c3ccccc3)sc2N)cc(OC)c1OC	5	0	-1	31*	/	-45
C=CCOc1ccccc1CNc1ccccc1C	9	-4	3	20*	9	2
